These results are taken from the EternaBench riboswitch data.

The test system of the series is MS2 coat protein. The series is described as follows: apparent Kd, MS2 coat protein; higher = weaker binding; RNA-MaP array; FMN 200 µM where present. In a few lines:
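Each design was made on Illumina sequencing-chip clusters by stalled E. coli RNA polymerase and titrated with SNAP-549-labelled MS2 coat protein from 0.7 or 1.5 nM, doubling to 3 µM, in the absence and then the presence of constant ligand. The buffer was 100 mM Tris-HCl pH 7.5, 80 mM KCl, 4 mM MgCl2, BSA, DTT, yeast tRNA and Tween-20. The apparent Kd is the median of filtered per-cluster fits of binding curves, with green signal normalised to red-channel RNA signal and control-cluster median Fmax.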

Setting [1] is: designed as: OFF switch for flavin mononucleotide, no ligand.
Setting [2] is: ligand present: flavin mononucleotide, designed as: OFF switch for flavin mononucleotide.
The mark [3] stands for this setting: designed as: ON switch for flavin mononucleotide, no ligand.
Where [4] appears, read: ligand present: flavin mononucleotide, designed as: ON switch for flavin mononucleotide.

In the case of “UACAUGAGGAUCACCCAUGUUUUGUCGUGUAUGGUAUUUAUCUAGGAUAUCAAUCUAUUAAUUUAUGAGAAGGAGAAUAUUAAU”, the “apparent Kd” value under setting [1] is 35.5 nM and the “apparent Kd” value under setting [2] is 39.7 nM.
Consider “UGUUGUUCAGGAUAUGAUGUAUAAUACAUGAGGAUCACCCAUGUAGGUCCUGAUUUGGCGUCAGAAGGGAAUGUUG”, for which the “apparent Kd” value reads like this: under setting [1], 27.7 nM; under setting [2], 31 nM.
In the case of “CCAGAGGUCACAGGAUAUGACUCGUCCAAAUGGUCAGAAGGGUGAAUCACAUUAUGUAUACAUGAGGAUCACCCAUGUCCUACG”, the “apparent Kd” value under setting [3] came to 93.2 nM and the “apparent Kd” value under setting [4] stood at 498 nM.
On the same counts, the results for “AAUUACAUGUAGAAGGUACUUUCAUAAGUGUUGUAAGGAUAUACCAAUUUAUUAGUUUUAAAGAUACAUGAGGAUCACCCAUGU” are 8.59 nM and 8.18 nM.
As to “GCGUCACAAUUAGAACCAAUACGAACAUGAGGAUCACCCAUGUAGGAUAUGCUAGAAGUUGAGUUGCAGAAGGACAUAUAACGC”, the “apparent Kd” value amounted to 12 nM under setting [1] and 10.9 nM under setting [2].
The corresponding values for “AGAAAACAUGAGGAUCACCCAUGUGAGGAUAUCGAUGUCCAAGGCCGGGUGCGGGACUCGAGAAGGCACUUGGA” are 76.9 nM and 32.3 nM.
On the same counts, the results for “CCGGAAAUACAGGAUAUAGGAGUCGAUAGACUCCUAGAAGGGUAUACAUGAGGAUCACCCAUGUGUCCUACCGG” are 26.5 nM and 31.7 nM.
On the same counts, the results for “AUCAAGUGAGGAUAUGAUAAUACAACAAACAAACAUCUACAUCAGAAGGCACAUGAGGAUCACCCAUGUUAAUC” are 22.7 nM and 27.1 nM.
“UUUUAACAUGAGGAUCACCCAUGUGAGGAUAUCGAAAUUUAUAUUAAUAUUAUUUAAUCGAGAAGGCACAUUUU”: the “apparent Kd” value runs as follows: under setting [1], 110 nM; under setting [2], 118 nM.
As for “AGUUAAUAUCGAGGAUAUCUCAUGGAGACAUGAGGAUCACCCAUGUGAAUGGGAGAAGGCGAUAUUAACAGCAUGUUACAUGCA”, the “apparent Kd” value by setting is: under setting [3], 284 nM; under setting [4], 21.2 nM.
On to “AGAAACUACGAGAAGGACAUAUAAUUCUUCAGAUACAUGAGGAUCACCCAUGUAGGAUAUCGUAGUUUCAGGAUCGUGAGAUCA”, for which the “apparent Kd” value reads like this: under setting [1], 5.95 nM; under setting [2], 10.3 nM.
The corresponding values for “GACUGCUGAGGAUAUACAUGAGGAUCACCCAUGUGCUUCAGCUAGGAGACUAGCAUUGGUAGAAGGUAGUAGUC” are 11.1 nM and 16.1 nM.
On the same counts, the results for “GAGGCUGGUCAGAAGGCGCUGCAGGCUGCGUAGCGAGGAUAUGACAUGAGGAUCACCCAUGUGGUAGCUGAUCCUCGGCGUUUA” are 361 nM and 33.3 nM.
On the same counts, the results for “UCACGGCAUGUAGGAUAUGCAUAGCAUUGCUAUGCAGAAGGACAUGAGGAUCACCCAUGUAUGUAUUCCAUACUAUUCCCGUGU” are 7.42 nM and 14.8 nM.
On to “GACUUGUUAGGAUAUCUUACUUUUGCAUCAUAGUAACCAUUGGAGAAGGGACAUGAGGAUCACCCAUGUUUGGA”, for which the “apparent Kd” value stood at 32.9 nM under setting [1] and 28.9 nM under setting [2].
On the same counts, the results for “AGAAACUACGAGAAGGACAUGUGGUCCUUCAGUUACAUGAGGAUCACCCAUGUAGGAUAUAAAAGUUUCAGGAUCGUGAGAUCA” are 6.78 nM and 7.1 nM.
On to “GUAGGCGACCAGAAGGGUGACAUGAGGAUCACCCAUGUAGGUGUGUUCCCGCUUAGGAGCCACCCACAGGAUAUGGUUGGUUAG”, for which the “apparent Kd” value under setting [3] was determined as 27.6 nM and the “apparent Kd” value under setting [4] worked out at 23.9 nM.
The corresponding values for “GGCGAACAGGCUAACAUGAGGAUCACCCAUGUGGACUCAUGGUAGGAUAUGCUGUAGAAACUACAGCAGAAGGGCCGGUGAGCC” are 66.1 nM and 294 nM.
The corresponding values for “GUAGCAAUCGGAGGAUAUUCAUUAAACAUGAGGAUCACCCAUGUUAAUUUGGGAGAAGGCCGAUUGCUACAAGAGCGAAAGCUC” are 7.23 nM and 4.66 nM.
On the same counts, the results for “GGUCCAUUAUGAGGAUAUGGCACCUUAUUGGUGCCAGAAGGCAUGUGUAUUCACAUGAGGAUCACCCAUGUAAUAAAUUGGACC” are 87.2 nM and 20 nM.
For the sequence “GUCUCGAUGUAAGGAUAUGCAGUGGAUAACACUGCAGAAGGUACAUGAGGAUCACCCAUGUAACUCUAAUAAUAAUAACGAGAC”, the “apparent Kd” value under setting [1] turned out to be 13.1 nM and the “apparent Kd” value under setting [2] was 17.3 nM.
Consider “GAGUAGUUGAAAGGAUAUUGAUUGUUAUAGAAUCAAGAAGGUUCUAACAUGAGGAUCACCCAUGUAGGACUAUUCCUGUGUAUC”, for which the “apparent Kd” value came out at 12.3 nM under setting [3] and 9.66 nM under setting [4].
On to “UUUAUAAAGGUAGGAUAUUGUAUUAUAAUUAAAUAAGAAGGAUCACACAUGAGGAUCACCCAUGUAUGAGGAUCACCCAUGUAU”, for which the “apparent Kd” value under setting [1] amounted to 15.7 nM and the “apparent Kd” value under setting [2] turned out to be 14.4 nM.
As to “UGUUAUUUGACAGGAUAUUGAUUGUUAAGUUUUUACAUGAGGAUCACCCAUGUUGUUCAUUCGUACAAGAAGGGUCAAGUUUUU”, the “apparent Kd” value was 72.8 nM under setting [3] and 27.2 nM under setting [4].
